A short description of series [1]: Intrinsic cytotoxicity against human K562 cells assessed as cell survival […] by MTT assay. In kind it is cell-based. The note with it: read-out: Survival. For orientation: Tetrazolium dyes change colour on reduction, which living cells bring about.
The subject of series [2] is K562/R7. Put plainly: Inhibition of p-gp (unknown origin) in doxorubicin-resistant human K562/R7 cells assessed as increase in daunorubicin accumulation measured as fluorescence ratio at 10 uM incubated for 1 hr with 10 uM daunorubicin by flow cytometry relative to control. In kind it is cell-based. The gist of the method:
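Resistant K562/R7 cells ([…]) incubated 1 h at 37 °C in RPMI 1640 with daunorubicin 10 µM, with or without steroid at 10 µM; intracellular fluorescence read by flow cytometry. Accumulation index = daunorubicin fluorescence ratio with/without modulator. Cyclosporin A as positive control. Duplicates, at least three separate experiments.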

The values below come from ChEMBL document CHEMBL3414422, “Synthesis of new steroidal inhibitors of P-glycoprotein-mediated multidrug resistance and biological evaluation on K562/R7 erythroleukemia cells” (J Med Chem, 2015).

On to `CC(=O)[C@H]1CC[C@H]2[C@H]3[C@H]([C@H](O[C@@H]4CCCCO4)C[C@]12C)[C@@]1(C)CCC(=O)C[C@@H]1C[C@H]3OC(=O)c1ccccc1`, for which the viability in series [1] came to 77.8%. The Ratio in series [2] came out at 2.4.

Regarding `CC(=O)[C@H]1CC[C@H]2[C@@H]3CCC4=CC(=O)CC[C@]4(C)[C@H]3CC[C@]12C` [PROGESTERONE], the viability in series [1] was determined as 81.6%. For the same compound, the Ratio in series [2] is 1.2.

For `CC(=O)[C@H]1CC[C@H]2[C@@H]3[C@H](OC(=O)c4ccccc4)C[C@@H]4CC(=O)CC[C@]4(C)[C@H]3CC[C@]12C`, the Ratio in series [2] came out at 2.2.

`COCCCC(C)[C@H]1CC[C@H]2[C@@H]3[C@H](OC(=O)c4ccccc4)C[C@@H]4CC(=O)CC[C@]4(C)[C@H]3C[C@H](OC(=O)c3ccccc3)[C@]12C` (some centres undefined): in series [1], the viability was 50.7%. The Ratio in series [2] is 1.7.

Consider `CC(=O)[C@H]1CC[C@H]2[C@H]3[C@H]([C@H](O[C@@H]4CCCCO4)C[C@]12C)[C@@]1(C)CCC(=O)C[C@H]1C[C@H]3OC(=O)c1ccccc1`, for which the viability in series [1] worked out at 80.8%. Also, the Ratio in series [2] was 2.9.

With `CC(=O)[C@H]1CC[C@H]2[C@H]3[C@H]([C@H](O[C@H]4CCCCO4)C[C@]12C)[C@@]1(C)CCC(=O)C[C@H]1C[C@H]3OC(=O)c1ccccc1`, the viability in series [1] is 100%. For the same compound, in series [2], the Ratio turned out to be 2.3.

Take `COCCCC(C)[C@H]1CC[C@H]2[C@@H]3[C@H](OC(=O)c4ccccc4)C[C@@H]4CC(=O)CC[C@]4(C)[C@H]3C[C@H](O[C@@H]3CCCCO3)[C@]12C` (some centres undefined): the viability in series [1] came to 54.4%. Also, the Ratio in series [2] turned out to be 2.4.

With `CC(=O)[C@@]1(O[C@@H]2CCCCO2)CC[C@H]2[C@@H]3CC[C@@H]4CC(=O)CC[C@]4(C)[C@H]3CC[C@@]21C`, the Ratio in series [2] was determined as 2.3.

Consider `C[C@]12CC[C@H]3[C@@H](CCC4=CC(=O)CC[C@@]43C)[C@@H]1CC[C@@H]2C(=O)COC1CCCCO1` (mixture of isomers), for which the Ratio in series [2] amounted to 1.6.

In the case of `COCO[C@H]1C[C@H]2[C@@H]([C@H](O)C[C@@H]3CC(=O)CC[C@@]32C)[C@@H]2CC[C@H](C(C)CCC(=O)OC)[C@@]12C` (some centres undefined), the viability in series [1] came to 84.7%. Besides, in series [2], the Ratio stood at 2.1.

As for `COC(=O)CCC(C)[C@H]1CC[C@H]2[C@@H]3[C@H](O[C@@H]4CCCCO4)C[C@@H]4CC(=O)CC[C@]4(C)[C@H]3C[C@H](OC(=O)c3ccccc3)[C@]12C` (some centres undefined), the viability in series [1] came to 51.3%. In addition, the Ratio in series [2] was 2.9.

`COC(=O)CCC(C)[C@H]1CC[C@H]2[C@@H]3[C@H](OC(=O)c4ccccc4)C[C@@H]4CC(=O)CC[C@]4(C)[C@H]3C[C@H](O[C@@H]3CCCCO3)[C@]12C` (some centres undefined): in series [1], the viability turned out to be 56.4%. The Ratio in series [2] is 2.1.

For the compound `CC(=O)[C@H]1CC[C@H]2[C@H]3[C@H]([C@H](O[C@H]4CCCCO4)C[C@]12C)[C@@]1(C)CCC(=O)C[C@@H]1C[C@H]3OC(=O)c1ccccc1`, the Ratio in series [2] was 2.3.

Regarding `COCO[C@H]1C[C@H]2[C@@H]([C@H](OC(=O)c3ccccc3)C[C@@H]3CC(=O)CC[C@@]32C)[C@@H]2CC[C@H](C(C)CCC(=O)OC)[C@@]12C` (some centres undefined), the viability in series [1] was 49.7%. Further, in series [2], the Ratio was 2.9.

Take `COC(=O)CCC(C)[C@H]1CC[C@H]2[C@@H]3[C@H](OC(=O)c4ccccc4)C[C@@H]4CC(=O)CC[C@]4(C)[C@H]3C[C@H](OC(=O)c3ccccc3)[C@]12C` (some centres undefined): the viability in series [1] came to 57.3%. Besides, the Ratio in series [2] was 1.5.

As for `CC(=O)[C@H]1CC[C@H]2[C@H]3[C@H]([C@H](OC(=O)c4ccccc4)C[C@]12C)[C@@]1(C)CCC(=O)C[C@H]1C[C@H]3O`, the viability in series [1] is 81.1%. In series [2], the Ratio worked out at 2.3.

In the case of `CC(=O)[C@H]1CC[C@H]2[C@H]3[C@H]([C@H](OC(=O)c4ccccc4)C[C@]12C)[C@@]1(C)CCC(=O)C[C@@H]1C[C@H]3OC(=O)c1ccccc1`, in series [1], the viability was found to be 71.1%. In addition, the Ratio in series [2] was 2.5.

As to `CC(=O)[C@@]1(O[C@@H]2CCCCO2)CC[C@H]2[C@@H]3CCC4=CC(=O)CC[C@]4(C)[C@H]3CC[C@@]21C`, the Ratio in series [2] was found to be 2.4.

Regarding `CC(=O)[C@H]1CC[C@H]2[C@@H]3CCC4=CC(=O)CC[C@]4(C)[C@H]3[C@H](O)C[C@]12C`, the Ratio in series [2] amounted to 1.

Take `CC(=O)[C@H]1CC[C@H]2[C@H]3[C@H]([C@H](OC(=O)c4ccccc4)C[C@]12C)[C@@]1(C)CCC(=O)C[C@H]1C[C@H]3O[C@H]1CCCCO1`: in series [1], the viability is 70.5%. Also, the Ratio in series [2] stood at 2.6.

Consider `CC(=O)[C@@]1(O[C@@H]2CCCCO2)CC[C@H]2[C@@H]3CC[C@@H]4CC(=O)CC[C@]4(C)[C@H]3[C@H](O[C@H]3CCCCO3)C[C@@]21C`, for which the viability in series [1] came to 67.9%. Also, the Ratio in series [2] is 2.5.

On to `CC(=O)[C@H]1CC[C@H]2[C@@H]3CC[C@H]4CC(=O)CC[C@]4(C)[C@H]3CC[C@]12C`, for which the Ratio in series [2] came to 1.

Consider `CC(=O)[C@@]1(O[C@H]2CCCCO2)CC[C@H]2[C@@H]3CCC4=CC(=O)CC[C@]4(C)[C@H]3CC[C@@]21C`, for which the Ratio in series [2] is 2.8.

Take `CC(=O)[C@H]1CC[C@H]2[C@@H]3CC[C@@H]4CC(=O)CC[C@]4(C)[C@H]3[C@H](O)C[C@]12C`: the Ratio in series [2] amounted to 1.

Turning to `CC(=O)[C@H]1CC[C@H]2[C@H]3[C@H]([C@H](OC(=O)c4ccccc4)C[C@]12C)[C@@]1(C)CCC(=O)C[C@H]1C[C@H]3O[C@@H]1CCCCO1`, the viability in series [1] was found to be 61.5%. Besides, in series [2], the Ratio amounted to 2.8.

On to `CC(=O)[C@H]1CC[C@H]2[C@@H]3CC[C@@H]4CC(=O)CC[C@]4(C)[C@H]3[C@H](O[C@H]3CCCCO3)C[C@]12C`, for which the Ratio in series [2] was 2.5.

Take `COCCCC(C)[C@H]1CC[C@H]2[C@@H]3[C@H](O[C@@H]4CCCCO4)C[C@@H]4CC(=O)CC[C@]4(C)[C@H]3C[C@H](OC(=O)c3ccccc3)[C@]12C` (some centres undefined): the viability in series [1] amounted to 51%. Further, in series [2], the Ratio turned out to be 3.4.

Turning to `COC(=O)CCC(C)[C@H]1CC[C@H]2[C@@H]3[C@H](OC(=O)c4ccccc4)C[C@@H]4CC(=O)CC[C@]4(C)[C@H]3C[C@H](O[C@H]3CCCCO3)[C@]12C` (some centres undefined), the viability in series [1] was found to be 53.5%. Further, the Ratio in series [2] came out at 2.7.

On to `CC(=O)[C@H]1CC[C@H]2[C@@H]3[C@H](OC4CCCCO4)C[C@@H]4CC(=O)CC[C@]4(C)[C@H]3CC[C@]12C` (mixture of isomers), for which the Ratio in series [2] was found to be 2.4.

Take `CC(=O)[C@@]1(O)CC[C@H]2[C@@H]3CCC4=CC(=O)CC[C@]4(C)[C@H]3CC[C@@]21C`: in series [2], the Ratio was 1.

Consider `COCCCC(C)[C@H]1CC[C@H]2[C@@H]3[C@H](OC(=O)c4ccccc4)C[C@@H]4CC(=O)CC[C@]4(C)[C@H]3C[C@H](O[C@H]3CCCCO3)[C@]12C` (some centres undefined), for which, in series [1], the viability amounted to 75.8%. In series [2], the Ratio is 2.2.

With `COC(=O)CCC(C)[C@H]1CC[C@H]2[C@@H]3[C@H](OC4CCCCO4)C[C@@H]4CC(=O)CC[C@]4(C)[C@H]3C[C@H](OC3CCCCO3)[C@]12C` (mixture of isomers), the viability in series [1] came to 63.2%. Besides, the Ratio in series [2] is 3.5.

On to `COC(=O)CCC(C)[C@H]1CC[C@H]2[C@@H]3[C@H](OC4=CCOCC4)C[C@@H]4CC(=O)CC[C@]4(C)[C@H]3C[C@H](OC3=CCOCC3)[C@]12C` (some centres undefined), for which, in series [1], the viability was determined as 76.3%. In addition, the Ratio in series [2] is 3.7.

`COC(=O)CCC(C)[C@H]1CC[C@H]2[C@@H]3[C@H](O)C[C@@H]4CC(=O)CC[C@]4(C)[C@H]3C[C@H](O)[C@]12C` (some centres undefined): in series [2], the Ratio worked out at 1.5.

As to `COCCCC(C)[C@H]1CC[C@H]2[C@@H]3[C@H](O[C@H]4CCCCO4)C[C@@H]4CC(=O)CC[C@]4(C)[C@H]3C[C@H](OC(=O)c3ccccc3)[C@]12C` (some centres undefined), the viability in series [1] was found to be 56.3%. Further, in series [2], the Ratio amounted to 3.1.

With `CC(=O)[C@H]1CC[C@H]2[C@@H]3CC[C@@H]4CC(=O)CC[C@]4(C)[C@H]3[C@H](O[C@@H]3CCCCO3)C[C@]12C`, in series [2], the Ratio worked out at 2.5.

Turning to `CC(=O)[C@H]1CC[C@H]2[C@@H]3CCC4=CC(=O)CC[C@]4(C)[C@H]3[C@H](O[C@H]3CCCCO3)C[C@]12C`, the Ratio in series [2] came to 2.4.

On to `CC(=O)[C@H]1CC[C@H]2[C@H]3[C@H]([C@H](O)C[C@]12C)[C@@]1(C)CCC(=O)C[C@H]1C[C@H]3OC(=O)c1ccccc1`, for which the viability in series [1] is 92.9%. Besides, in series [2], the Ratio came out at 1.4.

As to `COC(=O)CCC(C)[C@H]1CC[C@H]2[C@@H]3[C@H](O[C@H]4CCCCO4)C[C@@H]4CC(=O)CC[C@]4(C)[C@H]3C[C@H](OC(=O)c3ccccc3)[C@]12C` (some centres undefined), in series [1], the viability worked out at 44.6%. The Ratio in series [2] came to 3.3.

`COc1ccc(CCN(C)CCCC(C#N)(c2ccc(OC)c(OC)c2)C(C)C)cc1OC` (centres undefined): the viability in series [1] amounted to 93.3%.

For `CC(=O)[C@@]1(O)CC[C@H]2[C@@H]3CC[C@@H]4CC(=O)CC[C@]4(C)[C@H]3[C@H](O)C[C@@]21C`, the Ratio in series [2] came out at 1.

In the case of `CC(=O)[C@H]1CC[C@H]2[C@@H]3CC[C@@H]4CC(=O)CC[C@]4(C)[C@H]3CC[C@]12C`, in series [2], the Ratio stood at 1.2.

For the compound `CC(=O)[C@@]1(O)CC[C@H]2[C@@H]3CC[C@@H]4CC(=O)CC[C@]4(C)[C@H]3CC[C@@]21C`, the Ratio in series [2] came to 1.1.

Take `CC(=O)[C@@]1(O[C@H]2CCCCO2)CC[C@H]2[C@@H]3CC[C@@H]4CC(=O)CC[C@]4(C)[C@H]3CC[C@@]21C`: in series [2], the Ratio stood at 2.4.

`CC(=O)[C@H]1CC[C@H]2[C@H]3[C@H]([C@H](O)C[C@]12C)[C@@]1(C)CCC(=O)C[C@H]1C[C@H]3O`: in series [2], the Ratio stood at 1.1.
